Series [1] has as its system Mus musculus. Kind of series: Antiradiation activity in ip dosed whole-body gamma-irradiated mouse assessed as increase in mouse survival rate compound administered 30 mins prior irradiation. In kind it is functional. The settings on record: light or radiation study, read-out: MED. The method in brief: (§1)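 Mice were dosed ip or po with compound in water, or in physiological saline containing 0.3% methylcellulose and 0.1% Tween 80, usually at pH 5–7. Dosing came 15, 30 or 60 min before whole-body ¹³⁷Cs γ irradiation (141.5 rd/min; 849 rd for most compounds). The dose reported is the lowest giving the highest survival rate. Read-out was % survival at 30 days.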

Series [2] has as its system Mus musculus. Kind of series: Antiradiation activity in ip dosed whole-body gamma-irradiated mouse assessed as mouse survival compound administered 30 mins prior irradiation measured after 30 days relative to control. In kind it is functional. The method, boiled down:
as §1

Series [3] can be described thus: Toxicity ip dosed whole-body gamma-irradiated mouse compound administered 30 mins prior irradiation. To be noted: in vivo. Type of series: organism-based.
For series [4], the system named is Mus musculus. Kind of series: Antiradiation activity in ip dosed whole-body gamma-irradiated mouse assessed as increase in mouse survival rate compound administered 15 mins prior irradiation. In kind it is functional. The settings on record: light or radiation study. The method in brief:
as §1

The test system of series [5] is Mus musculus. Description: Antiradiation activity in ip dosed whole-body gamma-irradiated mouse assessed as mouse survival compound administered 15 mins prior irradiation measured after 30 days relative to control. Type of series: functional. The method in brief: as §1
Series [6] can be described thus: Toxicity ip dosed whole-body gamma-irradiated mouse compound administered 15 mins prior irradiation. In kind it is organism-based. The settings on record: in vivo.
For series [7], the system named is Mus musculus. Kind of series: Protective index, ratio of LD50 for mouse to ED50 for antiradiation activity in ip dosed whole-body gamma-irradiated mouse. The method, boiled down: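 After ip dosing and whole-body ¹³⁷Cs γ irradiation (141.5 rd/min), ED50 (dose for 50% survival) was estimated from log dose-probit survival plots. Protective index was approximated as approx LD50 (mg/kg) × 1.5 / ED50 (mg/kg).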

The nature of series [8]: Toxicity po dosed whole-body gamma-irradiated mouse compound administered 30 mins prior irradiation. Type of series: organism-based. The settings on record: in vivo.
For series [9], the system named is Mus musculus. Description: Antiradiation activity in po dosed whole-body gamma-irradiated mouse assessed as increase in mouse survival rate compound administered 30 mins prior irradiation. The settings on record: light or radiation study, read-out: MED. In kind it is functional. The method in brief: as §1
Series [10] concerns Mus musculus. Description: Antiradiation activity in po dosed whole-body gamma-irradiated mouse assessed as mouse survival compound administered 30 mins prior irradiation measured after 30 days relative to control. Type of series: functional. The method in brief:
as §1

One may read the LD50 as the dose expected to kill half of the subjects tested. The low end stands for a more toxic substance, the high end for a less toxic substance. With `Br.NCC(N)CS` (stereo unspecified), the minimal effective dose in the series with Mus musculus [1] was 200 mg/kg. In addition, the Survival with Mus musculus [2] came to 20%. In series [3], the LD50 at 0.5 h was found to be 800 mg/kg.

A word on the ED50: it is the dose that gives a 50% effect, or the effect in half of the subjects. `Cl.NCCCC[C@H](N)CS`: the 50% effective dose (ED50) with Mus musculus [4] turned out to be 10 mg/kg. For the same molecule, the minimal effective dose stood at 25 mg/kg in the series on Mus musculus [4] (read-out: MED) and 75 mg/kg in the series on Mus musculus [9]. In addition, the Survival in the series with Mus musculus [5] came out at 80%; with Mus musculus [10], 50%. In [6], this molecule showed an LD50 at 0.25 h of 88 mg/kg. Further, the PI in the series on Mus musculus [7] is 13. This molecule displayed an LD50 at 0.5 h in series [8] of 450 mg/kg.

These data come from ChEMBL document CHEMBL3244256 (J Med Chem, 1979).
